Our source for the pKa, Ki and Activity values is ChEMBL document CHEMBL4732129, “Rationally designed N-phenylsulfonylindoles as a tool for the analysis of the non-basic 5-HTR ligands binding mode” (Eur J Med Chem, 2021).

Data set [1] is described as follows: Dissociation constant, pKa of the compound. The data set is classed as physicochemical.
The target of data set [2] is 5-hydroxytryptamine receptor 6 (Homo sapiens, UniProt P50406). Description: Displacement of [3H]-LSD from human 5-HT6 receptor incubated for 1 hr by microbeta counting method. The procedure, abridged: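 Human receptor membranes from homogenized cell pellets, centrifuged twice at 35 000 g with a 15 min 37°C incubation between spins. Buffer 50 mM Tris–HCl, 0.5 mM EDTA, 4 mM MgCl2. Radioligand 2 nM [3H]-LSD. Nonspecific binding defined with 10 μM methiothepine. Incubated 1 h at 37°C, ended by filtration. Triplicates at 7–8 concentrations (10⁻¹¹–10⁻⁴ M). Ki by Cheng-Prusoff, means of ≥2 experiments.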
Sequence of 5-hydroxytryptamine receptor 6 (P50406 whole entry): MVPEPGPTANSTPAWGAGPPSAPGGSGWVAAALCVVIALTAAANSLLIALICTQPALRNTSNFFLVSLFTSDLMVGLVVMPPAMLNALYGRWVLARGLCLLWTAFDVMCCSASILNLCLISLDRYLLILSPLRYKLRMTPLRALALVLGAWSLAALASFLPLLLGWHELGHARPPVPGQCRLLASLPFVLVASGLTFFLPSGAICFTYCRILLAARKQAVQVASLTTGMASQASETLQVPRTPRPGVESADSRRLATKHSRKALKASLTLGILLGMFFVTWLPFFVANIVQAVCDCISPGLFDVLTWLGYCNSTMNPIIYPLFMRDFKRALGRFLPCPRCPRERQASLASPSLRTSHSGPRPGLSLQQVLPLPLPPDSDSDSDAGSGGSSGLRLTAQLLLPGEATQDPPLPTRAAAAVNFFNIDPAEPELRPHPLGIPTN

Data set [3] deals with T1, 5-hydroxytryptamine receptor 1A (Homo sapiens, UniProt P08908).
T1 sequence (P08908 whole entry): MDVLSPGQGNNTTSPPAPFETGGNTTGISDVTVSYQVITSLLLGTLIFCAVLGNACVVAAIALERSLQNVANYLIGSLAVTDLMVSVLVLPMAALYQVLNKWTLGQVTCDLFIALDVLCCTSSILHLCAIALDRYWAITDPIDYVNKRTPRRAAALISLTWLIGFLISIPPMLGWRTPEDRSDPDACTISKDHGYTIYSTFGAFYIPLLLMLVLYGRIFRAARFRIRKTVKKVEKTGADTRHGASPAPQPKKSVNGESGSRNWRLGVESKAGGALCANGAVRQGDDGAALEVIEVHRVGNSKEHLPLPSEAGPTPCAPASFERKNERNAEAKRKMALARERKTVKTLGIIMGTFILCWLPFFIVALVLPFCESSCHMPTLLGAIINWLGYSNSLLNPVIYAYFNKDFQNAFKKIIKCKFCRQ
The experiment in a line: (§1) Displacement of [3H]-8-OH-DPAT from 5-HT1A receptor (unknown origin) incubated for 1 hr by microbeta counting method. In a few lines:
(§2)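 Membranes prepared from cell pellets by homogenization and two 35 000 g spins with a 15 min 37°C step between them. Buffer 50 mM Tris–HCl, 0.1 mM EDTA, 4 mM MgCl2, 10 μM pargyline, 0.1% ascorbate. Radioligand 1.5 nM [3H]-8-OH-DPAT. Nonspecific binding defined with 10 μM 5-HT. Incubated 1 h at room temperature, then filtered. Triplicates at 7–8 concentrations (10⁻¹¹–10⁻⁴ M). Ki by Cheng-Prusoff, means of ≥2 experiments.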
In general terms: Loss of bound radioactivity is the signal in a displacement assay; it reports binding, not function.

A further data set addresses D(2) dopamine receptor (Homo sapiens, UniProt P14416). Description: Displacement of [3H]-Raclopride from dopamine D2 receptor (unknown origin) incubated for 1 hr by microbeta counting method. In a few lines: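 D2L receptor membranes from cell pellets, homogenized and spun twice at 35 000 g with a 15 min 37°C step between spins. Buffer 50 mM Tris–HCl, 1 mM EDTA, 4 mM MgCl2, 120 mM NaCl, 5 mM KCl, 1.5 mM CaCl2, 0.1% ascorbate. Radioligand [3H]-raclopride. Nonspecific binding defined with 1 μM (+)butaclamol. Incubated 1 h at 37°C, then filtered. Triplicates at 7–8 concentrations (10⁻¹¹–10⁻⁴ M). Ki by Cheng-Prusoff, means of ≥2 experiments.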

In data set [4] the target is 5-hydroxytryptamine receptor 2A (Homo sapiens, UniProt P28223). Description: Binding affinity to 5-HT2A receptor (unknown origin) incubated for 1 hr by microbeta counting based displacement assay.
Sequence of 5-hydroxytryptamine receptor 2A (P28223 whole entry): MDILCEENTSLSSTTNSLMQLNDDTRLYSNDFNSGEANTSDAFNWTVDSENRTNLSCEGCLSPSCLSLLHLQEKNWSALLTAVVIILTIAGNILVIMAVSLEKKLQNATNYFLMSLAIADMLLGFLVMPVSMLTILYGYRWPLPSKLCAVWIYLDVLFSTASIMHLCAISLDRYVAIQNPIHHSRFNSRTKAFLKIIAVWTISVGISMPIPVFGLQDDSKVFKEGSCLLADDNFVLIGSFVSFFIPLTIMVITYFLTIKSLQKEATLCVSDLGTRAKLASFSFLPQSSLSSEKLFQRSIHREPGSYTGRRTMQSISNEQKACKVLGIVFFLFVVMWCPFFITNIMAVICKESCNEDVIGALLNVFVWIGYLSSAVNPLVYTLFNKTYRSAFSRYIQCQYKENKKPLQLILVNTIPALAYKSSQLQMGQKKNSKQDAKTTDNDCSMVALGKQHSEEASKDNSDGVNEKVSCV
Data set [5] has as its target 5-hydroxytryptamine receptor 7 (Homo sapiens) (UniProt P34969). Description: Displacement of [3H]-5-CT from 5-HT7b receptor (unknown origin) incubated for 1 hr by microbeta counting method. The procedure, abridged: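 Membranes from thawed cell pellets, homogenized and centrifuged twice at 35 000 g (20 min, 4°C) with a 15 min 37°C incubation between spins. Buffer 50 mM Tris–HCl, 4 mM MgCl2, 10 μM pargyline, 0.1% ascorbate. Radioligand 0.6 nM [3H]-5-CT. Nonspecific binding defined with 10 μM 5-HT. Incubated 1 h at 37°C, ended by rapid filtration. Triplicates at 7–8 concentrations (10⁻¹¹–10⁻⁴ M). Ki by Cheng-Prusoff, means of ≥2 experiments.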

Data set [6] addresses T2, 5-hydroxytryptamine receptor 1A (Homo sapiens) (UniProt P08908).
T2 sequence (whole entry): T1 sequence (P08908 whole entry)
The description is as §1. In a few lines: as §2

Calls of active or inactive are those of the source. The calls are words filed in the database; no cut-off is given here.

Sequence of D(2) dopamine receptor (P14416 whole entry): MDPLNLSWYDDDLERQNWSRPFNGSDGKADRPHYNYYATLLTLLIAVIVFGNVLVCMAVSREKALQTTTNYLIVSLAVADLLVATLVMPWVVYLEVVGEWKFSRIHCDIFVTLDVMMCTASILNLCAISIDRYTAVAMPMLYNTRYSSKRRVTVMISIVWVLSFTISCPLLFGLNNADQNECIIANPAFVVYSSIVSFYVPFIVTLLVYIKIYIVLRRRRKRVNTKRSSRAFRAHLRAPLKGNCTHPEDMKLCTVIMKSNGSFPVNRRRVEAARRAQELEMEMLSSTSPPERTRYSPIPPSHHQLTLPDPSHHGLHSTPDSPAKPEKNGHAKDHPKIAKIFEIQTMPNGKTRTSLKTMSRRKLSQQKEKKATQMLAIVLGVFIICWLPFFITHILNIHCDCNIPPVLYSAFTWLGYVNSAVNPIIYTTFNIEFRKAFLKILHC
Sequence of 5-hydroxytryptamine receptor 7 (Homo sapiens) (P34969 whole entry): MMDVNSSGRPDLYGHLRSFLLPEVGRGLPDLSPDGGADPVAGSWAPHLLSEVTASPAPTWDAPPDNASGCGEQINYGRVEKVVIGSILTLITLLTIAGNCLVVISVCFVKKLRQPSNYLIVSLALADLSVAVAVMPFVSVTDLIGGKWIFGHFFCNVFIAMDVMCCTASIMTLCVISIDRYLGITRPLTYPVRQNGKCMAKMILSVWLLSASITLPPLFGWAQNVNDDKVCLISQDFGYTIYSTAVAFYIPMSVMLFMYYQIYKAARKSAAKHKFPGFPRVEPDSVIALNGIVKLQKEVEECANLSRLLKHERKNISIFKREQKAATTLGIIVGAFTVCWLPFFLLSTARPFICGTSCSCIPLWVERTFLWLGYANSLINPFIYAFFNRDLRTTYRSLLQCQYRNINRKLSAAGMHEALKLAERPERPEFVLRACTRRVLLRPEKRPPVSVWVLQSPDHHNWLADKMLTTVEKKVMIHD

Usually pKa stands for the pH at which an ionisable group is half protonated. A low value points to a stronger acid or weaker base. Broadly, the Ki is a measure of affinity in units of concentration, obtained from inhibition or displacement. A high value points to weaker binding. In the case of `O=S(=O)(c1ccccc1)n1ccc2c(N3CCCCC3)cccc21`, the pKa in data set [1] is 5.4. In data set [2], the affinity, expressed as Ki, was 128 nM.

Turning to `CN(C)c1cn(S(=O)(=O)c2ccccc2)c2ccccc12`, the pKa in data set [1] was found to be 4.2. Besides, affinity in data set [2] was put at a Ki of 474 nM.

In turn, `CN(C)c1cccc2c1ccn2S(=O)(=O)N1CCCCC1` showed a Ki in data set [2] of 39100 nM. In other words, the double-digit micromolar range.

As for `O=S(=O)(c1ccccc1)n1ccc2c(-c3ccncc3)cccc21`, in data set [1], the pKa was found to be 4.9. The affinity in data set [2] corresponds to a Ki of 1510 nM.

`O=S(=O)(c1ccccc1)n1ccc2cc(N3CCCCC3)ccc21` came in with a pKa in data set [1] of 1.9. This compound also came in with a Ki in data set [2] of 360 nM.

Consider `CN1CCN(c2cn(S(=O)(=O)c3ccccc3)c3ccccc23)CC1`, for which, in data set [1], the pKa was determined as 7.4.

On to `O=S(=O)(c1ccccc1)n1ccc2ccc(N3CCCCC3)cc21`, for which the pKa in data set [1] is -0.4. Further, affinity in data set [2] was put at a Ki of 403 nM.

`CCCCS(=O)(=O)n1ccc2ccc(-c3ccncc3)cc21` had a Ki in data set [2] of 1150 nM.

As to `O=S(=O)(N1CCCCC1)n1ccc2ccc(-c3ccncc3)cc21`, the Ki in data set [2] came out at 1660 nM. This Ki and that of the compound before are within 1.5-fold of each other.

For `O=S(=O)(c1ccccc1)n1cc(-c2ccccc2)c2ccccc21`, the affinity in data set [2], expressed as Ki, was 146 nM. Compared with the last compound, the Ki is about 11-fold lower.

In the case of `CN1CCN(c2ccc3ccn(S(=O)(=O)c4ccccc4)c3c2)CC1`, the pKa in data set [1] amounted to 8.2. Moreover, the values for the Ki (in data set [2]; in data set [3]; on D(2) dopamine receptor) were 9 nM, 247 nM and 241 nM, respectively.

For `O=S(=O)(c1ccccc1)n1cc(N2CCN(CC(F)(F)F)CC2)c2ccccc21`, the pKa in data set [1] came out at 3.6. This compound gave an inhibition constant Ki in data set [2] of 2030 nM.

In the case of `CN(C)c1cccc2c1ccn2S(=O)(=O)c1ccccc1`, the result (in data set [4]; in data set [5]; in data set [6]; at D(2) dopamine receptor) was inactive. This compound also came in with a pKa in data set [1] of 5. The compound further had a Ki in data set [2] of 65 nM.

The compound `O=S(=O)(c1ccccc1)n1ccc2c(O)cccc21` gave a Ki in data set [2] of 108 nM. That is a sub-micromolar value.

`O=S(=O)(c1ccccc1)n1cc(N2CCCCC2)c2ccccc21` gave a pKa in data set [1] of 4.5. Besides, the Ki in data set [2] came to 219 nM.

Turning to `COc1ccc2c(ccn2S(=O)(=O)c2ccccc2)c1`, the inhibition constant Ki in data set [2] was 127 nM.

`O=S(=O)(c1ccccc1)n1ccc2cc(-c3ccccc3)ccc21` yielded a Ki in data set [2] of 558 nM.

In data set [2], `c1ccc(Cn2ccc3ccc(-c4ccncc4)cc32)cc1` showed a Ki of 3260 nM. Against the preceding compound, the Ki is about 5.8-fold higher.

In data set [1], `CC(=O)N1CCN(c2ccc3ccn(S(=O)(=O)c4ccccc4)c3c2)CC1` gave a pKa of -0.4. Further, the Ki in data set [2] was 97 nM.

Regarding `O=S(=O)(c1ccccc1)n1ccc2ccc(-c3ccccc3)cc21`, the Ki in data set [2] was determined as 178 nM. In other words, the sub-micromolar range.

For `CC(=O)N1CCN(c2cn(S(=O)(=O)c3ccccc3)c3ccccc23)CC1`, the pKa in data set [1] was 0.6. In data set [2], this compound returned a Ki of 97 nM.

`O=S(=O)(c1ccccc1)n1cc(-c2ccncc2)c2ccccc21` showed a pKa in data set [1] of 5. For the same compound, the affinity in data set [2], expressed as Ki, was 124 nM.

`CN(C)c1cccc2c1ccn2S(=O)(=O)C1CCCCC1` came in with a Ki in data set [2] of 4890 nM.

As to `O=S(=O)(c1ccccc1)n1ccc2ccccc21`, the Ki in data set [2] was 159 nM.

On to `O=S(=O)(c1ccccc1)n1ccc2ccc(-c3ccncc3)cc21`, for which the result (in data set [4]; in data set [5]; in data set [6]; at D(2) dopamine receptor) was inactive. The pKa in data set [1] is 4.9. The affinity in data set [2], expressed as Ki, was 38 nM.

Compound `CC(=O)N1CCN(c2ccc3c(ccn3S(=O)(=O)c3ccccc3)c2)CC1` showed a pKa in data set [1] of 0.9. This compound also returned a Ki in data set [2] of 4850 nM.

As to `CN1CCN(c2cccc3c2ccn3S(=O)(=O)c2ccccc2)CC1`, the Ki in data set [4] was 41 nM; in data set [3], 164 nM. Also, in data set [1], the pKa is 7.3.

As to `O=S(=O)(c1ccccc1)n1ccc2c(N3CCN(CC(F)(F)F)CC3)cccc21`, the pKa in data set [1] was found to be 3.9. Also, the affinity in data set [2] corresponds to a Ki of 1740 nM.

`CN(C)c1ccc2ccn(S(=O)(=O)c3ccccc3)c2c1` gave a pKa in data set [1] of -0.3. The Ki in data set [2] was 211 nM.

Compound `CCCCS(=O)(=O)n1ccc2c(N(C)C)cccc21` had a Ki in data set [2] of 49900 nM.

With `CN1CCN(c2ccc3c(ccn3S(=O)(=O)c3ccccc3)c2)CC1`, the pKa in data set [1] was found to be 7.4. For the same compound, the Ki in data set [2] was found to be 27 nM.

Consider `CN(C)c1cccc2c1ccn2S(C)(=O)=O`, for which, in data set [2], the affinity corresponds to a Ki of 4720 nM.

Take `O=S(=O)(c1ccccc1)n1ccc2ccc(N3CCN(CC(F)(F)F)CC3)cc21`: in data set [1], the pKa amounted to 3.6. The Ki in data set [2] is 1200 nM.

Take `O=S(=O)(c1ccccc1)n1ccc2cc(-c3ccncc3)ccc21`: the pKa in data set [1] came to 4.5. The same compound registered an inhibition constant (Ki) in data set [2] of 409 nM.

In data set [2], `CS(=O)(=O)n1ccc2ccc(-c3ccncc3)cc21` had a Ki of 4050 nM.

`CN(C)c1ccc2c(ccn2S(=O)(=O)c2ccccc2)c1`: in data set [1], the pKa worked out at 3.3. Further, in data set [2], the Ki was determined as 82 nM.

In turn, `COc1cccc2c1ccn2S(=O)(=O)c1ccccc1` showed an inhibitory constant (Ki) in data set [2] of 262 nM.

Compound `CC(=O)N1CCN(c2cccc3c2ccn3S(=O)(=O)c2ccccc2)CC1` displayed a pKa in data set [1] of 0.8. In data set [2], this compound had a Ki of 714 nM.

Regarding `O=S(=O)(c1ccccc1)n1ccc2cc(N3CCN(CC(F)(F)F)CC3)ccc21`, the pKa in data set [1] came out at 3.4. This compound also had a Ki in data set [2] of 5250 nM.

As to `O=S(=O)(C1CCCCC1)n1ccc2ccc(-c3ccncc3)cc21`, in data set [2], affinity was put at a Ki of 2180 nM.

Compound `O=S(=O)(c1ccccc1)n1ccc2c(-c3ccccc3)cccc21` displayed a Ki in data set [2] of 162 nM. Compared with the last compound, the Ki is about 13-fold lower.

On to `CN(C)c1cccc2c1ccn2Cc1ccccc1`, for which the Ki in data set [2] worked out at 2560 nM.
